Experimental findings from ChEMBL document CHEMBL2203250, “Synthesis and evaluation of 3-¹²³I-iodo-5-[2-(S)-3-pyrrolinylmethoxy]-pyridine (niodene) as a potential nicotinic α4β2 receptor imaging agent” (Bioorg Med Chem Lett, 2012) are described below.

Data set [1] relates to Nucleic Acid. As to the kind of experiment: Ratio of drug uptake in thalamus to cerebellum in Sprague-Dawley rat brain at 2 uCi/umol after 60 mins by autoradiographic analysis. The format is ADME, tissue-based. As to conditions: in vivo, 1 h.
Data set [2] addresses T1, Neuronal acetylcholine receptor; alpha4/beta2 (Rattus norvegicus) (UniProt P09483+P12390). The experiment in a line: Displacement of [18F]nifene from alpha4beta nAChR in Sprague-Dawley rat subiculum at 10 nM after 60 mins by autoradiographic analysis. The format is protein-complex assay. In outline: (§1)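 Rat brain slices were preincubated 10 min in Tris HCl buffer with salts, pH 7.4. […] Slices got two 1-min ice-cold Tris HCl washes and a cold water rinse, then overnight phosphor-screen exposure. Regional binding was read as DLU/mm² and expressed relative to cerebellum.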
(In general: In a radioligand displacement assay an active substance lowers the binding of a labelled ligand.)

Data set [3] concerns the target T1, Neuronal acetylcholine receptor; alpha4/beta2 (Rattus norvegicus). The experiment in a line: Displacement of [18F]nifene from alpha4beta nAChR in Sprague-Dawley rat striatum at 10 nM after 60 mins by autoradiographic analysis. It counts as protein-complex assay. In outline: as §1
The target is the same in data set [4]. As to the kind of experiment: Displacement of [18F]nifene from alpha4beta nAChR in Sprague-Dawley rat thalamus at 10 nM after 60 mins by autoradiographic analysis. It counts as protein-complex assay. The method in brief:
as §1

For data set [5] the target is unchanged. As to the kind of experiment: Displacement of [18F]nifene from alpha4beta nAChR in Sprague-Dawley rat frontal cortex at 10 nM after 60 mins by autoradiographic analysis. The format is tissue-based. The method in brief: as §1
Data set [6] shares this target. The experiment in a line: Ratio of nifene Ki to compound Ki for rat alpha4beta2 nAChR. The format is protein-complex assay.
Data set [7] shares this target. The experiment in a line: Binding affinity to alpha4beta2 nAChR in Sprague-Dawley rat cerebellum at 0.1 Ci/umol after 60 mins by autoradiographic analysis. The format is protein-complex assay. As to conditions: tested as the 123I-labelled form. The method in brief:
(§2)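 Frozen rat brain sections were thawed for about 15 min at ambient temperature. They were preincubated 10 min in 120 mM Tris HCl with 5 mM NaCl, 5 mM KCl, 2.5 mM CaCl2 and 1 mM MgCl2, pH 7.4, then incubated with 5 nM 123I-niodene at 37 °C for 60 min. […] Sections were washed in ice-cold buffer and exposed to phosphor screens for at least 16 h. Regional binding was read as DLU/mm²; n ≥5 sections, mean and SD.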

Data set [8] shares this target. The experiment in a line: Displacement of [18F]nifene from alpha4beta nAChR in Sprague-Dawley rat thalamus at 1 uM after 60 mins by autoradiographic analysis. The format is protein-complex assay. In outline:
as §1

The target is the same in data set [9]. As to the kind of experiment: Binding affinity to alpha4beta2 nAChR in Sprague-Dawley rat thalamus at 0.1 Ci/umol after 60 mins by autoradiographic analysis. The format is protein-complex assay. As to conditions: tested as the 123I-labelled form. In outline: as §2
For data set [10] the target is unchanged. The experiment in a line: Binding affinity to alpha4beta2 nAChR in Sprague-Dawley rat cortex at 0.1 Ci/umol after 60 mins by autoradiographic analysis. As to conditions: tested as the 123I-labelled form. The method in brief: as §2
The target in data set [11] is Neuronal acetylcholine receptor; alpha4/beta2 (Rattus norvegicus, UniProt P09483+P12390). The experiment in a line: Displacement of [3H]cytisine from alpha4beta2 nAChR in rat brain homogenate. It counts as tissue-based. The method in brief:
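Male Sprague–Dawley rat cerebrum was homogenized, washed twice by centrifugation at 40,000g and resuspended. It was incubated with 1 nM 3H-cytisine and competitor (10^-10 to 10^-3 M) in 50 mM Tris, pH 7.0, with 120 mM NaCl, 5 mM KCl, 1 mM MgCl2 and 2.5 mM CaCl2, at 2 °C for 75 min. […] The assay was filtered, and filters were washed in cold buffer and scintillation-counted.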

Data set [12] concerns Nucleic Acid. The experiment in a line: Ratio of drug uptake in thalamus to cerebellum in Sprague-Dawley rat brain at 0.1 Ci/umol after 60 mins by autoradiographic analysis. It counts as ADME, tissue-based. As to conditions: in vivo, 1 h.
The subject of data set [13] is Nucleic Acid. The experiment in a line: Ratio of drug uptake in cortex to cerebellum in Sprague-Dawley rat brain at 0.1 Ci/umol after 60 mins by autoradiographic analysis. The format is ADME, tissue-based. As to conditions: in vivo, 1 h.

Active and inactive are the calls of the source. The rule behind the calls is not given here.

Chain of Neuronal acetylcholine receptor; alpha4/beta2 (P09483 whole entry): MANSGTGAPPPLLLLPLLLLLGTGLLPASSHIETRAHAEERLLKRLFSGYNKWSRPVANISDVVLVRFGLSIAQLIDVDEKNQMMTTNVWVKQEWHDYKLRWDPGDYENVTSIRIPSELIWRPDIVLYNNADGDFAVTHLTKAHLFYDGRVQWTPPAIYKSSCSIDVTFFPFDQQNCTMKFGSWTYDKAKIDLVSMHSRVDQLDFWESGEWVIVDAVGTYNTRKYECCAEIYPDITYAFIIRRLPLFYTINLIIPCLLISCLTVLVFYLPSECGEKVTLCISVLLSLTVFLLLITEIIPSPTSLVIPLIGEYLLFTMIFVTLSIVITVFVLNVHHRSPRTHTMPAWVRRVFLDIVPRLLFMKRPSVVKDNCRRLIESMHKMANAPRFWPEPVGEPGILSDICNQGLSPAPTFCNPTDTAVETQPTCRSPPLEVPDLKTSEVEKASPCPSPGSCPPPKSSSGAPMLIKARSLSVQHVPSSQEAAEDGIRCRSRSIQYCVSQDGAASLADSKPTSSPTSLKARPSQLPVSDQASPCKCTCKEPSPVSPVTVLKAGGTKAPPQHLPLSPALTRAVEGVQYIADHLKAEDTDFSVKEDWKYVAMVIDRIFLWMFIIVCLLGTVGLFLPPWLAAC
Chain of Neuronal acetylcholine receptor; alpha4/beta2 (P12390 whole entry): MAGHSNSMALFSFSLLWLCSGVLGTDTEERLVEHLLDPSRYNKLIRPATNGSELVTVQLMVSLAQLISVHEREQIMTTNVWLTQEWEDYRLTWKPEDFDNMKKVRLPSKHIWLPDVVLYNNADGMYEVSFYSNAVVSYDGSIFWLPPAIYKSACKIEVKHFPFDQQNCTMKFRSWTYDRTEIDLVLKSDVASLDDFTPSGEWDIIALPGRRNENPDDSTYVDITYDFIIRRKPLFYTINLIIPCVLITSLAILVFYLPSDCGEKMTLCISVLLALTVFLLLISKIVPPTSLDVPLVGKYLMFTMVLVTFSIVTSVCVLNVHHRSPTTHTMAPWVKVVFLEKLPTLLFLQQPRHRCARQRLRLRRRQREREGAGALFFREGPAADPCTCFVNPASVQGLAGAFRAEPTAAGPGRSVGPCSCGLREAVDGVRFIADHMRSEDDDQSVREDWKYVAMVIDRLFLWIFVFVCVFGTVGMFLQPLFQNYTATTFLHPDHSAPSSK

On to `[18F]c1ncccc1OC[C@@H]1C=CCN1`, for which the Ratio in the data set with Nucleic Acid [1] was 7.3.

As for `CN1CCC[C@H]1c1cccnc1`, the outcome in data set [2], in data set [3] and in data set [5] was Active. This molecule returned an Activity in data set [4] of 24%.

For the molecule `Ic1cncc(OC[C@@H]2C=CCN2)c1`, the result in data set [2], in data set [3], in data set [5], in data set [9] and in data set [10] was Active. In addition, the Ratio Ki in data set [6] turned out to be 2. In addition, in data set [7], the result was inactive. Also, the Activity in [8] was more than 80%; in [4] it was more than 65%.

`Fc1ncccc1OC[C@@H]1C=CCN1`: in data set [11], the affinity, expressed as Ki, was 0.5 nM.

Turning to `[123I]c1cncc(OC[C@@H]2C=CCN2)c1`, the Ratio in the data set on Nucleic Acid [12] was 4; in the data set with Nucleic Acid [13], 1.6.
